Laboratory results: ChEMBL document CHEMBL2331324, “Synthesis and biological evaluation of guanidino analogues of roscovitine” (Eur J Med Chem, 2013)

How the values were obtained:
[1] = molecular target: RAC-alpha serine/threonine-protein kinase (Homo sapiens) (UniProt P31749); assay: Inhibition of recombinant PKB alpha (unknown origin) assessed as residual activity using [gamma-33P]ATP as substrate at 1 uM
Method in brief: (§1)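 Selectivity panel run under previously published conditions. Screened at 1 μM in duplicate. Reactions started with [γ-33P]ATP (800 cpm/pmol) at 5, 20 or 50 μM, chosen to be at or below each enzyme's ATP Km. Stopped with phosphoric acid, spotted onto P81 filters. Result expressed as residual kinase activity.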

[2] = molecular target: Mitogen-activated protein kinase 8 (Homo sapiens) (UniProt P45983); assay: Inhibition of recombinant JNK1 (unknown origin) assessed as residual activity using [gamma-33P]ATP as substrate at 1 uM; method in brief: as §1
[3] = molecular target: Homeodomain-interacting protein kinase 3 (Homo sapiens) (UniProt Q9H422); assay: Inhibition of recombinant HIPK3 (unknown origin) assessed as residual activity using [gamma-33P]ATP as substrate at 1 uM
Method in brief: (§2)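 Recombinant kinase panel screened at 1 µM in duplicate. Reactions started with [γ-33P]ATP (800 cpm/pmol) at 5, 20 or 50 µM, chosen to sit at or below each enzyme's ATP Km. Stopped with phosphoric acid and spotted onto P81 filters. Result given as residual kinase activity.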

Homo sapiens = species: Homo sapiens; assay: Inhibition of recombinant PKA (unknown origin) assessed as residual activity using [gamma-33P]ATP as substrate at 1 uM; method in brief: as §1
[4] = molecular target: Insulin receptor-related protein (Homo sapiens) (UniProt P14616); assay: Inhibition of recombinant IRR (unknown origin) assessed as residual activity using [gamma-33P]ATP as substrate at 1 uM; method in brief: as §2
[5] = molecular target: Calcium/calmodulin-dependent protein kinase kinase 2 (Homo sapiens) (UniProt Q96RR4); assay: Inhibition of recombinant CAMKKbeta (unknown origin) assessed as residual activity using [gamma-33P]ATP as substrate at 1 uM; method in brief: as §2
[6] = molecular target: Serine/threonine-protein kinase 26 (Homo sapiens) (UniProt Q9P289); assay: Inhibition of recombinant MST4 (unknown origin) assessed as residual activity using [gamma-33P]ATP as substrate at 1 uM; method in brief: as §1
[7] = molecular target: 3-phosphoinositide-dependent protein kinase 1 (Homo sapiens) (UniProt O15530); assay: Inhibition of recombinant PDK1 (unknown origin) assessed as residual activity using [gamma-33P]ATP as substrate at 1 uM
[8] = molecular target: Interleukin-1 receptor-associated kinase 4 (Homo sapiens) (UniProt Q9NWZ3); assay: Inhibition of recombinant IRAK4 (unknown origin) assessed as residual activity using [gamma-33P]ATP as substrate at 1 uM; method in brief: as §2
[9] = molecular target: Glycogen synthase kinase-3 beta (Homo sapiens) (UniProt P49841); assay: Inhibition of recombinant GSK3b (unknown origin) assessed as residual activity using [gamma-33P]ATP as substrate at 1 uM; method in brief: as §2
[10] = molecular target: Angiopoietin-1 receptor (Homo sapiens) (UniProt Q02763); assay: Inhibition of recombinant TIE2 (unknown origin) assessed as residual activity using [gamma-33P]ATP as substrate at 1 uM
Method in brief: (§3)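 Kinase panel screen with each compound at 1 µM, in duplicate. Reactions were started with [γ-33P]ATP (800 cpm/pmol) at 5, 20 or 50 µM, chosen per enzyme to be at or below its ATP Km. Reactions were stopped with phosphoric acid and spotted onto P81 filters. Results are given as residual kinase activity.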

[11] = molecular target: Insulin receptor (Homo sapiens) (UniProt P06213); assay: Inhibition of recombinant IR (unknown origin) assessed as residual activity using [gamma-33P]ATP as substrate at 1 uM; method in brief: as §2
[12] = molecular target: Mitogen-activated protein kinase 13 (Homo sapiens) (UniProt O15264); assay: Inhibition of recombinant p38 MAPKdelta (unknown origin) assessed as residual activity using [gamma-33P]ATP as substrate at 1 uM; method in brief: as §3
[13] = molecular target: Maternal embryonic leucine zipper kinase (Homo sapiens) (UniProt Q14680); assay: Inhibition of recombinant MELK (unknown origin) assessed as residual activity using [gamma-33P]ATP as substrate at 1 uM; method in brief: as §1
[14] = molecular target: Aurora kinase A (Homo sapiens) (UniProt O14965); assay: Inhibition of recombinant AURA (unknown origin) assessed as residual activity using [gamma-33P]ATP as substrate at 1 uM; method in brief: as §2
[15] = molecular target: Misshapen-like kinase 1 (Homo sapiens) (UniProt Q8N4C8); assay: Inhibition of recombinant MINK1 (unknown origin) assessed as residual activity using [gamma-33P]ATP as substrate at 1 uM; method in brief: as §1
[16] = molecular target: Serine/threonine-protein kinase 16 (Homo sapiens) (UniProt O75716); assay: Inhibition of recombinant MPSK1 (unknown origin) assessed as residual activity using [gamma-33P]ATP as substrate at 1 uM; method in brief: as §1
[17] = molecular target: Serine/threonine-protein kinase Chk2 (Homo sapiens) (UniProt O96017); assay: Inhibition of recombinant CHK2 (unknown origin) assessed as residual activity using [gamma-33P]ATP as substrate at 1 uM; method in brief: as §2
[18] = molecular target: Proto-oncogene tyrosine-protein kinase Src (Homo sapiens) (UniProt P12931); assay: Inhibition of recombinant SRC (unknown origin) assessed as residual activity using [gamma-33P]ATP as substrate at 1 uM; method in brief: as §3
[19] = molecular target: Mitogen-activated protein kinase 15 (Homo sapiens) (UniProt Q8TD08); assay: Inhibition of recombinant ERK8 (unknown origin) assessed as residual activity using [gamma-33P]ATP as substrate at 1 uM; method in brief: as §2
[20] = molecular target: MAP/microtubule affinity-regulating kinase 4 (Homo sapiens) (UniProt Q96L34); assay: Inhibition of recombinant MARK4 (unknown origin) assessed as residual activity using [gamma-33P]ATP as substrate at 1 uM; method in brief: as §1
[21] = molecular target: Protein kinase C alpha type (Homo sapiens) (UniProt P17252); assay: Inhibition of recombinant PKCalpha (unknown origin) assessed as residual activity using [gamma-33P]ATP as substrate at 1 uM; method in brief: as §1
[22] = molecular target: Ribosomal protein S6 kinase alpha-3 (Homo sapiens) (UniProt P51812); assay: Inhibition of recombinant RSK2 (unknown origin) assessed as residual activity using [gamma-33P]ATP as substrate at 1 uM; method in brief: as §3
[23] = molecular target: Calcium/calmodulin-dependent protein kinase type 1 (Homo sapiens) (UniProt Q14012); assay: Inhibition of recombinant CAMK1 (unknown origin) assessed as residual activity using [gamma-33P]ATP as substrate at 1 uM; method in brief: as §2
[24] = molecular target: MAP kinase-activated protein kinase 5 (Homo sapiens) (UniProt Q8IW41); assay: Inhibition of recombinant PRAK (unknown origin) assessed as residual activity using [gamma-33P]ATP as substrate at 1 uM; method in brief: as §1
[25] = molecular target: Serine/threonine-protein kinase pim-2 (Homo sapiens) (UniProt Q9P1W9); assay: Inhibition of recombinant PIM2 (unknown origin) assessed as residual activity using [gamma-33P]ATP as substrate at 1 uM; method in brief: as §1
MCF7 = assay: Cell cycle arrest in human MCF7 cells assessed as accumulation of cells in G2+M phase at 100 uM after 24 hrs by propidium iodide staining based flow cytometry relative to untreated control; type: functional
Method in brief: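 Flow cytometry on MCF7 cells given 100 µM for 24 h. About one million cells fixed in 90% methanol and rehydrated. DNA stained with propidium iodide, read at 488/575 nm (ex/em). The value is the G2+M fraction of treated cells divided by the G2+M fraction of untreated control cells.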

Chain of Ribosomal protein S6 kinase alpha-3 (Homo sapiens) (P51812 whole entry): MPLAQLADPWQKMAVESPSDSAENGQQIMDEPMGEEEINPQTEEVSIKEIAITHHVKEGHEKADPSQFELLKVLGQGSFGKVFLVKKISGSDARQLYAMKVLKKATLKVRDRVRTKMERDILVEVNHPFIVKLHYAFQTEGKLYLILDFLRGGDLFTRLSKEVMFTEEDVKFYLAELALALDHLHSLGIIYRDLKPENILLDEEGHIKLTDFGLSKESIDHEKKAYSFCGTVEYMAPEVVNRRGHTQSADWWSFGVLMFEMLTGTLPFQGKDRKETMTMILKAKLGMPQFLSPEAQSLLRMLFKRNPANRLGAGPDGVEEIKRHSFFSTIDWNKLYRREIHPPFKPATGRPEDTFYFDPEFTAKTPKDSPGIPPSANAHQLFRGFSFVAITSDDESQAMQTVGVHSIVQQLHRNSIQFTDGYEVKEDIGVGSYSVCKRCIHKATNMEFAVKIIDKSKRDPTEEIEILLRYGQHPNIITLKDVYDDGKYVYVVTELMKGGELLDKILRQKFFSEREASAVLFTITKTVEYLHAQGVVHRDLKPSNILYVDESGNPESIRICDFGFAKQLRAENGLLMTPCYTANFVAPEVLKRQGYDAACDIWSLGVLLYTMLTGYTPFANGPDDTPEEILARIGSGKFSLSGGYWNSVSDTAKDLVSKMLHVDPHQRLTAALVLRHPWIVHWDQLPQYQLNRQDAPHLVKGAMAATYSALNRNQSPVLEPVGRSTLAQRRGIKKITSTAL
Chain of Serine/threonine-protein kinase pim-2 (Homo sapiens) (Q9P1W9 whole entry, looked up): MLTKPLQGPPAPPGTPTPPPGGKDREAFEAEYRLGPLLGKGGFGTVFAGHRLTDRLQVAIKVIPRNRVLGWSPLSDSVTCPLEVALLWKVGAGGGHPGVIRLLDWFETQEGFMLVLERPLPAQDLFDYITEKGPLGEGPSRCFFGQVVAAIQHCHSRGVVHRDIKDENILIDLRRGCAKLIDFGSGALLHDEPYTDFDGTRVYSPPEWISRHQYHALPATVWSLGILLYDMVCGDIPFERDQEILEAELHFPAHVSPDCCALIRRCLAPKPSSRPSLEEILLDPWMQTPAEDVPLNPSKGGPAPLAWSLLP
Chain of Homeodomain-interacting protein kinase 3 (Homo sapiens) (Q9H422 whole entry, looked up): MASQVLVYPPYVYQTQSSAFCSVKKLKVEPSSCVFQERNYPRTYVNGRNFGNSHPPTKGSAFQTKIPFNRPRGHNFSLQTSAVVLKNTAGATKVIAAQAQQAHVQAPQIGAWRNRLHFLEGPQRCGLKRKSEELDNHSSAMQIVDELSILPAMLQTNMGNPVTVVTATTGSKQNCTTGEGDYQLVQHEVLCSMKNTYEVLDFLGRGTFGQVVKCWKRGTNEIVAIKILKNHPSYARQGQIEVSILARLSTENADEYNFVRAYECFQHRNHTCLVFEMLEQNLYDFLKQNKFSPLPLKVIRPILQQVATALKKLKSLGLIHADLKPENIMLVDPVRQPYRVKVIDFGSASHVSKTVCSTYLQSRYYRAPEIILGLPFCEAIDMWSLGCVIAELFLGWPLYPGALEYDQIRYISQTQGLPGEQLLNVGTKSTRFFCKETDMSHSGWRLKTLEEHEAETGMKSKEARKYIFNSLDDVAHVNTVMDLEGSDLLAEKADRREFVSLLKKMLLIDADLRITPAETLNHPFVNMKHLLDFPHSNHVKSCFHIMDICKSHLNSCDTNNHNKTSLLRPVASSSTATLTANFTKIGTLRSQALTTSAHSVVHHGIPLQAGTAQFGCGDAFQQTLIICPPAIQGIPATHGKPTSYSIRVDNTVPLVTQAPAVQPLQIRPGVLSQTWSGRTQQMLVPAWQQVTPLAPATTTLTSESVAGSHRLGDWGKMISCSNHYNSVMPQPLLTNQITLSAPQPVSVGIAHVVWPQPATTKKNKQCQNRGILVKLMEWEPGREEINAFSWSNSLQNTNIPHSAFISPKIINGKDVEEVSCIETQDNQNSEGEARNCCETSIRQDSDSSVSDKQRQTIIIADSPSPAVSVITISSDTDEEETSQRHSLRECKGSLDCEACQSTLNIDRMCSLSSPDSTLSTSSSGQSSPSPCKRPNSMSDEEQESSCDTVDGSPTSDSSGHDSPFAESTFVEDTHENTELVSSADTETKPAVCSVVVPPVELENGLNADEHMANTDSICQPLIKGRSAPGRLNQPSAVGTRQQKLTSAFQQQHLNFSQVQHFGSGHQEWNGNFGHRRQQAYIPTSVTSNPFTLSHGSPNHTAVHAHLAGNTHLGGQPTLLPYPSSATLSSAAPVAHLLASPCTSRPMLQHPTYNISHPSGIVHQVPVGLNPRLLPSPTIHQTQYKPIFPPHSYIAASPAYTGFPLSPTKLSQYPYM
Chain of Calcium/calmodulin-dependent protein kinase kinase 2 (Homo sapiens) (Q96RR4 2-588 limits assumed): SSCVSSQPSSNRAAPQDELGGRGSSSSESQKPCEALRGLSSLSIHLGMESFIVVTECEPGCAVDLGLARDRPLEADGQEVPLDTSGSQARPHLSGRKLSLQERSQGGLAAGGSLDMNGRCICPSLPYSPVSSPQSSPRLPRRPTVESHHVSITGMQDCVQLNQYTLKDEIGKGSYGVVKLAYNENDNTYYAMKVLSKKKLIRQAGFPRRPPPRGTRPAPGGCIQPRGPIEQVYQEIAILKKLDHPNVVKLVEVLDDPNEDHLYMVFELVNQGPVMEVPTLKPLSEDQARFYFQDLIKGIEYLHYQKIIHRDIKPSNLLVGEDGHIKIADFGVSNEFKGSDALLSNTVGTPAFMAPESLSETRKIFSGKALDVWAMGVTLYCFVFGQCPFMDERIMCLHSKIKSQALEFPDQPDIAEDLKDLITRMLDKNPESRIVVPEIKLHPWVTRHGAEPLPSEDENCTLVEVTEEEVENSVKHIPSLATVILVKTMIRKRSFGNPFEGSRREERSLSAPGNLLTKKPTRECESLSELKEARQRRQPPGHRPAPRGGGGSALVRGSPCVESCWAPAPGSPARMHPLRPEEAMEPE
Chain of Interleukin-1 receptor-associated kinase 4 (Homo sapiens) (Q9NWZ3 whole entry): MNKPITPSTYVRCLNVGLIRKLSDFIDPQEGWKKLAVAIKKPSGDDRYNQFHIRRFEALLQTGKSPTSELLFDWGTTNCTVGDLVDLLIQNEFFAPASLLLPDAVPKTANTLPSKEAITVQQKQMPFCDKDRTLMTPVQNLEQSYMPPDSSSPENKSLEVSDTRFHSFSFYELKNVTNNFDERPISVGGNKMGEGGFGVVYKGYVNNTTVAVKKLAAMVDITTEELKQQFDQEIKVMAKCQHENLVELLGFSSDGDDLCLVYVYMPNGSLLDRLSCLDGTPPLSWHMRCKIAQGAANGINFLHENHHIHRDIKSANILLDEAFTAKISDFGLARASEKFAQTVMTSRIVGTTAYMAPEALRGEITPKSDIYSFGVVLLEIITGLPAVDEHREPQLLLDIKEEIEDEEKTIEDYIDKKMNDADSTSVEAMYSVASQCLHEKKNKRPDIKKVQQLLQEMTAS
Chain of Insulin receptor (Homo sapiens) (P06213 28-758 limits assumed): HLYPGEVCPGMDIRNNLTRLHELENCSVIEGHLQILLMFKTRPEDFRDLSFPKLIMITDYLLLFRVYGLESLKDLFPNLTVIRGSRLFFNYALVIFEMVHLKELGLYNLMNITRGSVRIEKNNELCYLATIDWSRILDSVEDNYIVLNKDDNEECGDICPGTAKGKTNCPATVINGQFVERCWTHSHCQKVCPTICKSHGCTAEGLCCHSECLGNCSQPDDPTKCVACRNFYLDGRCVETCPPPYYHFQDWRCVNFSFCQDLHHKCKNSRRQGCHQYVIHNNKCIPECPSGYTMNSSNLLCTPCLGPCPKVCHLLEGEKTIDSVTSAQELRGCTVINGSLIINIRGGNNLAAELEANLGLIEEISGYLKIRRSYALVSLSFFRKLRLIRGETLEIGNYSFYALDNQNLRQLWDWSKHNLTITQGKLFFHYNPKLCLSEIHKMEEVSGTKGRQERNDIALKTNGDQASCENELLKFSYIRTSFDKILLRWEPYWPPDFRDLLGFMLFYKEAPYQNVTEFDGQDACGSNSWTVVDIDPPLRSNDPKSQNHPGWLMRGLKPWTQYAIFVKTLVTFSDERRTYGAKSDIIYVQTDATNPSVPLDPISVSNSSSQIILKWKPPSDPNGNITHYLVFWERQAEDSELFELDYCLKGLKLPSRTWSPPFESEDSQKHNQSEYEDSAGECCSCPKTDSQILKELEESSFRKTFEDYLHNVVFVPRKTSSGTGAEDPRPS
Chain of Insulin receptor (Homo sapiens) (P06213 763-1382 limits assumed): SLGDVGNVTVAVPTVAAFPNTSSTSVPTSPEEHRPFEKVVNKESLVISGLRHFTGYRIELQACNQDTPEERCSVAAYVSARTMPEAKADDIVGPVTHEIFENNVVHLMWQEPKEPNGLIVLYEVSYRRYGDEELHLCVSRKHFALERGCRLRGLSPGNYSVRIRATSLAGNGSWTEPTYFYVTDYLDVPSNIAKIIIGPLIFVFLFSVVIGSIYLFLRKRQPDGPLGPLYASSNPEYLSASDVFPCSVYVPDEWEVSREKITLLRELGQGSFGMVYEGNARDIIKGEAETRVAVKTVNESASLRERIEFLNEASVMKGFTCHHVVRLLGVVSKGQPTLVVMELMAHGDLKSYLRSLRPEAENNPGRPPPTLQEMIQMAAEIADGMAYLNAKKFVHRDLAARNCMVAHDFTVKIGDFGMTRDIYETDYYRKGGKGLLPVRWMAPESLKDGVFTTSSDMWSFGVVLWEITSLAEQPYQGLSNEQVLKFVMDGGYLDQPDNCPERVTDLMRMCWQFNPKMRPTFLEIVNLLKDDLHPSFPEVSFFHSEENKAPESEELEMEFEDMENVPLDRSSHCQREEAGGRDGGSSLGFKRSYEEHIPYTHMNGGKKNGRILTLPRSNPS
Chain of Serine/threonine-protein kinase 16 (Homo sapiens) (O75716 whole entry): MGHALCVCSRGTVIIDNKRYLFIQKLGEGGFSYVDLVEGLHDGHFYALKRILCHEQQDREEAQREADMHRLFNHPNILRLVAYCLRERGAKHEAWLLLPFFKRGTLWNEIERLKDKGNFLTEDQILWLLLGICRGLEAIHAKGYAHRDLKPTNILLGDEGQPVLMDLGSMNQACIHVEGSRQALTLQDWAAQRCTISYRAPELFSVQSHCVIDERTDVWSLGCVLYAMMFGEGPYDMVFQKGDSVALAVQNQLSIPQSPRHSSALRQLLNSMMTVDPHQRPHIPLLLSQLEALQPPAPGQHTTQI

Row | Compound | Activity [1] | Activity [2] | Activity [3] | Activity (Homo sapiens) | Activity [4] | Activity [5] | Activity [6] | Activity [7] | Activity [8] | Activity [9] | Activity [10] | Activity [11] | Activity [12] | Activity [13] | Activity [14] | Activity [15] | Activity [16] | Activity [17] | Activity [18] | Activity [19] | further results
1 | CC[C@@H](CO)Nc1nc(NC(=N)N)c2ncn(C(C)C)c2n1 | 107% | 78% | 24% | 83% | 16% | 13% | 40% | 62% | 11% | 28% | 40% | 3% | 23% | 19% | 30% | 75% | 28% | 42% | 6% | 18% | Activity [20]: 29%; Activity [21]: 68%; Activity [22]: 71%; Activity [23]: 24%; Activity [24]: 74%; Activity [25]: 91%; Ratio (MCF7): 1.6
2 | CC[C@H](CO)Nc1nc(NC(=N)N)c2ncn(C(C)C)c2n1 | 99% | 88% | 38% | 90% | 19% | 17% | 42% | 68% | 21% | 37% | 39% | 5% | 37% | 27% | 39% | 64% | 36% | 59% | 22% | 16% | Activity [20]: 38%; Activity [21]: 71%; Activity [22]: 35%; Activity [23]: 35%; Activity [24]: 76%; Activity [25]: 88%; Ratio (MCF7): 1.8
